Experimental data from different studies.
Protocols differ between the studies behind these lines.
Target: Mitogen-activated protein kinase 7 (MAPK7, Homo sapiens, UniProt Q13164)

Compound | effect on | action | technique | cell line | tested at | quantity | value
CC(C)(C)c1nc(-c2cccc(NS(=O)(=O)c3c(F)cccc3F)c2F)c(-c2ccnc(N)n2)s1 | enzyme activity | inhibitor | radiometric |  | 1 µM | remaining activity | 74%
COc1cc(/C=C/C(=O)CC(=O)/C=C/c2ccc(O)c(OC)c2)ccc1O | enzyme activity | inhibitor |  |  | 1 µM | activity vs control | 62%
COc1cccc2c(NCc3ccccc3)nc(-n3c(N)nc4ccccc43)nc12 | target engagement in cells | inhibitor | chemoproteomics |  | 20 mM | inhibition | -14.3%
COc1cc(Nc2cnc(C#N)c(O[C@H](C)CN(C)C)n2)ncc1-c1cnn(C)c1 | enzyme activity | inhibitor | radiometric |  | 10 µM | remaining activity | 85%
CC/C(=N\NC(=O)NCc1cccc(O)c1)c1ccc(O)c(C)c1O | enzyme activity | inhibitor |  |  | 0.1 µM | inhibition | -1.7%
O=C(Nc1ccc(Oc2ccc(F)cc2)cc1)N1CCc2ncccc2[C@H]1c1ccc(F)cc1 | cell-free assay |  | competition with immobilised ligand |  | 1 µM | remaining binding | 96%
Cc1sc(C(=O)NC2COC2)cc1-n1cc(NC(=O)Nc2c(F)cccc2Cl)cn1 | enzyme activity | inhibitor |  |  | 10 µM | remaining activity | 95.7%
Cc1ccc(C(=O)Nc2ccc(CN3CCN(C)CC3)c(C(F)(F)F)c2)cc1C#Cc1cnc2cccnn12 | enzyme activity | inhibitor |  |  | 23.5 nM | remaining activity | 98%
CNc1cc(Oc2cc(C(=O)Nc3cc(N4CCN(C)CC4)cc(C(F)(F)F)c3)ccc2C)ncn1 | target engagement in cells | inhibitor | chemoproteomics | Huh-7 | 1 µM | inhibition | -24.1%
CSc1cccnc1N1CCN(Cc2nc3ccccc3[nH]2)CC1 | cell-free assay |  | competition with immobilised ligand |  | 1 µM | remaining binding | 100%
CCCCNc1ncc2c(-c3ccc(F)cc3)nn(C[C@H]3CC[C@H](N)CC3)c2n1 | target engagement in cells | inhibitor | chemoproteomics |  | 20 mM | inhibition | 11%
Cn1cc(Cl)c2c(Oc3c(F)cc(Nc4cc(Cl)nc(N)n4)cc3F)ccnc21 | cell-free assay |  | competition with immobilised ligand |  | 0.1 µM | remaining binding | 100%
FC(F)(F)Oc1cccc(-c2cnc3ccc(-c4ccncc4)nn23)c1 | enzyme activity | inhibitor | radiometric |  | 5 µM | activity vs control | 56%
